Source: PubChem (Johns Hopkins Ion Channel Center)
MrgX1 allo act = allosterically activates human MrgX1 receptor signaling | Q96LB2 | MrgX1-HEK293, Fluo-4 calcium flux, FDSS; hits give high values | B-score at 10 µM | 310,000 tested, 0.63% active;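 active = plate-corrected calcium response at least 3 library SD above typical, normal starting fluorescence, not activating the receptor alone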;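 note: compound read alongside a low EC10 to EC30 dose of BAM8-22 agonist; peak minus trough fluorescence over baseline measured at the second addition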
Target sequence (Q96LB2 whole entry, looked up): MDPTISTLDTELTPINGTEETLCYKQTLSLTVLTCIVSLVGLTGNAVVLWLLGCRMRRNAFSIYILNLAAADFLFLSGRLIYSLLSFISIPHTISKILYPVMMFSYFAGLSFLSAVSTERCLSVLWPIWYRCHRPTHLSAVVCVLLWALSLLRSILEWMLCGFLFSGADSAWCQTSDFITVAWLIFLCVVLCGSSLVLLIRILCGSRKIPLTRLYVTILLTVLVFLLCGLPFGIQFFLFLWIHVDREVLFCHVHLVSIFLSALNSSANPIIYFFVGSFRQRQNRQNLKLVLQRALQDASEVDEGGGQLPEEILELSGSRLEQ
RGS4 inh = human RGS4 inhibition; P49798; HEK293 M3R/RGS4 inducible, Fluo-4 calcium flux; hits give high values; triggered by carbachol at its EC20; B-score at 10 µM; 310,000 tested, 0.45% active;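 active = B-score, a plate-corrected calcium signal, over three deviations above library mean, with baseline fluorescence within five deviations of library mean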;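 note: RGS4 expression induced by doxycycline in cells with stable M3 receptor; B-score is computed from the integrated fluorescence ratio over baseline after carbachol; higher B-score means a larger calcium signal and so more RGS4 inhibition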
Target sequence (P49798 whole entry, looked up): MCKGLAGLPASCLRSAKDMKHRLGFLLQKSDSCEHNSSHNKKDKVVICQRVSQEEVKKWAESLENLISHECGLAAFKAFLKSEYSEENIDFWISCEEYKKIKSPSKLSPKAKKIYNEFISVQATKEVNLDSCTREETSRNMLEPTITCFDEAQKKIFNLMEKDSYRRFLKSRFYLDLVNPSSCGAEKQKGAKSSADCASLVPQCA
MrgX1 antag = antagonists of human MrgX1 receptor; Q96LB2; MRGX1-HEK293 calcium flux, Fluo-4, BAM8-22 antagonism; hits give low values; B-score at 10 µM; 310,000 tested, 1.3% active; AID 588676;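 active = calcium-response B-score plate-corrected more than 3 library SD below zero, starting fluorescence within 5 deviations, no agonist response on first addition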;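 note: peak minus trough fluorescence over baseline after final BAM8-22 challenge near maximal dose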
RGS4 act = RGS4 potentiation or activation; AID 463111; B-score at 10 µM; HEK293 M3R/inducible RGS4, carbachol calcium flux Fluo4; hits give low values; 310,000 tested, 0.92% active;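 active = B-score of the integrated calcium signal more than 4 SD below the library mean, with starting fluorescence not abnormally high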;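 note: negative B-score means reduced calcium response which marks RGS4 activation or potentiation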
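test system = M3R-expressing HEK293 line, RGS4 induced by doxycycline | probe or stimulus = carbachol at ECmax as muscarinic agonist stimulus | timing = dye loading 30 min 37 °C, buffer rest 30 min RT | signal = calcium dye Fluo4 fluorescence | evaluation = B score from integrated fluorescence ratio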
MrgX1 ag = activates human MrgX1 receptor signaling; MrgX1-HEK293 cells, Fluo-4 calcium fluorescence, agonist mode; hits give high values; B-score at 10 µM; AID 588627; 310,000 tested, 0.44% active; Q96LB2;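 active = calcium response B-score plate-corrected fluorescence ratio at least 3 library SD, with starting fluorescence B-score inside 5 SD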
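System: HEK293 cells stably expressing human MrgX1 receptor; Dosing: test compound in the initial addition of three; Schedule: overnight plating, then 30 min 37 °C plus 30 min room-temperature dye loading; Detection: kinetic calcium dye fluorescence, Fluo-4 NW; Controls: per-plate positive and negative controls for Z′ factor.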
MrgX1 antag conf = human MrgX1 receptor antagonism, re-confirmation screen; MrgX1-HEK293, BAM8-22 calcium flux, Fluo-4; hits give low values; 2,300 tested, 19% active; remaining BAM8-22 calcium response % of control (hits give low values), % at 10 µM; shares compounds with MrgX1 antag;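 active = remaining agonist calcium response no higher than 100% minus 3 SD of agonist-only control wells, with starting fluorescence near control levels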;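 note: agonist BAM8-22 given at a near maximal EC90 to ECmax level; peak minus minimum fluorescence divided by baseline after agonist addition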
HEK293 Ca flux = counter-screen for MrgX1 antagonists: effect in parental HEK293 cells; Fluo-4 calcium fluorescence, FDSS; shares compounds with MrgX1 antag; AID 624111; 4,000 tested, 2% active; fluorescence ratio F(max-min)/F0 at 10 µM;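 active = duplicate-averaged calcium fluorescence ratio at least three times the standard deviation of buffer wells, a nonspecific response in parental cells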
HEK293 Ca counter = counter-screen for MrgX1 allosteric activators: effect in parental HEK293 cells | shares compounds with MrgX1 antag | parental HEK293 calcium flux, Fluo-4 fluorescence ratio; hits give high values | fluorescence ratio F(max-min)/F0 at 10 µM | 4,000 tested, 0.4% active | AID 624114;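 active = calcium fluorescence ratio, averaged over duplicates, at least 3 SD of the buffer-well ratio, meaning a nonspecific response in receptor-free cells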;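 note: untransfected parental HEK293 lacking MrgX1 used as counterscreen for MrgX1 allosteric activators; fluorescence change taken during the second addition on a kinetic imager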
HEK293 Ca cntr2 = activity in parental HEK293 cells lacking MrgX1 receptor | shares compounds with MrgX1 antag | Fluo-4 calcium fluorescence (FDSS); hits give high values | fluorescence ratio F(max-min)/F0 at 10 µM | 4,000 tested, 8.7% active | AID 624115;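 active = calcium fluorescence ratio at least three times the spread of buffer wells, meaning a non-specific response in parental cells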
Active calls of the source: *; i = inactive; . = no result shown. A selection: hits, their analogues and other compounds. The true share with any hit is near 3.5%.

SMILES	MrgX1 allo act	RGS4 inh	MrgX1 antag	RGS4 act	MrgX1 ag	MrgX1 antag conf	HEK293 Ca flux	HEK293 Ca counter	HEK293 Ca cntr2
CCc1c(C)nc(SCC(=O)c2ccc(C)c(C)c2)[nH]c1=O	i	i	-7*	i	i	i	i	i	i
N#C/C(=C(/O)COc1ccccc1)c1nc2ccccc2s1	i	i	i	i	i	.	.	.	.
O=C1/C(=C\c2ccncc2)CCc2ccccc21	i	i	i	i	i	.	.	.	.
COc1cc2ccccc2cc1C(=O)Nc1nccs1	i	i	-4.6*	i	i	i	i	i	i
Cc1ccc(C(=O)NCc2ccco2)cc1S(=O)(=O)N1CCCCC1	i	i	-6.7*	i	i	i	i	i	i
CC(=O)Nc1cc(-c2ccc(F)cc2)[nH]n1	i	i	i	i	i	.	.	.	.
COc1ccc(OCC(=O)NNC(=S)NC(=O)c2ccc([N+](=O)[O-])cc2)cc1	i	i	i	i	i	.	.	.	.
O=C(O)c1ccc2ncsc2c1	i	i	-5.6*	i	i	68%*	i	i	i
COc1ccccc1NS(=O)(=O)c1cc(NC(=O)C(C)(C)C)ccc1N1CCOCC1	i	i	-4.6*	i	i	82%*	i	i	i
O=C(OCC(=O)N1CCCC1)c1c(Cl)ccc(Cl)c1Cl	i	i	i	i	i	.	.	.	.
CCN(CC)S(=O)(=O)c1cccc(NC(=O)Nc2cccc(C(F)(F)F)c2)c1	i	i	-5.2*	i	i	53%*	i	i	i
CCc1ccccc1NC(=O)[C@@H]1CCC(=O)N1C1OC(=O)c2ccccc21 (stereo partly drawn)	i	i	-8.1*	i	i	85%*	i	i	i
O=C(NCCCCc1ccccc1)Nc1ccc(F)cc1	i	i	i	i	i	.	.	.	.
Cc1nnc2sc(SCC(=O)Nc3nccs3)nn2c1=O	i	i	i	i	i	.	.	.	.
CCOc1cccc(CNCCO)c1OCc1ccc(Cl)cc1Cl	i	i	i	i	i	.	.	.	.
Cc1ccc(S(=O)(=O)NCC(c2ccco2)N2CCc3ccccc3C2)cc1 (stereo not drawn)	i	i	-5.1*	i	i	i	i	i	i
CC(C)(CNC(=O)c1ccc(NS(=O)(=O)c2ccc(Br)cc2)cc1)N1CCOCC1	i	i	-6.5*	i	i	51%*	i	i	i
CCOC(=O)c1ccc(Nc2nc(N)c3cc(OC)c(OC)cc3n2)cc1	i	i	i	i	i	.	.	.	.
NC(=O)c1cnn2c(C(F)(F)F)cc(-c3ccccc3)nc12	i	i	i	i	i	.	.	.	.
CCOC(=O)C1CCCN(C(=O)CSCc2ccccc2)C1 (stereo not drawn)	i	i	-8.9*	i	i	i	i	i	i
O=C(CNCc1cccs1)Nc1ccc(OC(F)(F)F)cc1	i	i	i	i	i	.	.	.	.
O=C(c1cccs1)N1CCC(c2ccccc2)C1 (stereo not drawn)	i	i	i	i	i	.	.	.	.
CCOc1ccc(N(CC(=O)NC2CCCCC2)S(=O)(=O)c2c(C)noc2C)cc1	i	i	i	i	i	.	.	.	.
CC(=O)c1cccc(OCCCOc2cccc3cccnc23)c1	i	i	i	i	i	.	.	.	.
CCNc1nc(NC(C)C)nc(Oc2ccc(/C=N/O)cc2)n1	i	i	i	i	i	.	.	.	.
SMILES	MrgX1 allo act	RGS4 inh	MrgX1 antag	RGS4 act	MrgX1 ag	MrgX1 antag conf	HEK293 Ca flux	HEK293 Ca counter	HEK293 Ca cntr2
COCC(=O)n1nc(-c2ccccc2)nc1NCc1ccc(N(C)C)cc1	i	i	i	i	i	.	.	.	.
COc1ccc(S(=O)(=O)N2CCC3(CC2)OCCN3S(=O)(=O)c2ccccc2)cc1OC	i	i	i	i	i	.	.	.	.
O=C(NCc1cn2ccsc2n1)c1c(F)cccc1Cl	i	i	-5*	i	i	i	i	i	i
O=C(CSc1n[nH]c(=O)n1C1CC1)Nc1cc(Cl)ccc1Oc1ccccc1	i	i	-8.4*	i	i	i	i	i	i
CC(C)(C)CC(=O)Nc1cc2c3c(c1)CCC(=O)N3CCC2	i	i	-4.9*	i	i	i	i	i	i
O=C(O)CNC(=O)C(c1ccccc1)c1ccccc1	i	i	i	i	i	.	.	.	.
COc1cc(NC(=O)Cc2cccs2)cc(OC)c1	i	i	i	i	i	.	.	.	.
CN(C)C1=NC[C@H](Cc2ccccc2)N1CCCC1CCCC1	i	.	-5.6*	.	i	i	i	i	i
CCOC(=O)C1=C(C)N(C)C(C)=C(C(=O)OCC)C1c1ccccn1	i	i	-7.2*	i	i	i	i	i	i
Cc1c(NC(=O)C(C)OC(=O)C23CC4CC(CC(Br)(C4)C2)C3)c(=O)n(-c2ccccc2)n1C (stereo not drawn)	i	i	i	i	i	.	.	.	.
COc1ccc(Nc2nc(-c3ccc4c(c3)NC(=O)CO4)cs2)cc1	i	i	i	i	i	.	.	.	.
CCOc1ccccc1N1CC(C(=O)N2CCOCC2)CC1=O (stereo not drawn)	i	i	i	i	i	.	.	.	.
O=[N+]([O-])c1cc(C(F)(F)F)ccc1NCCNC(=S)Nc1ccc(Cl)cc1	i	i	-11*	-7.1*	i	72%*	i	i	i
O=C(O)c1ccccc1NSc1ccccc1[N+](=O)[O-]	i	i	i	i	i	.	.	.	.
CCC(c1n[nH]c(=S)n1-c1ccccc1)N(C)C (stereo not drawn)	i	i	i	i	i	.	.	.	.
